Test results published in ChEMBL document CHEMBL2331531, “Synthesis and biological evaluation of urea derivatives as highly potent and selective rho kinase inhibitors” (J Med Chem, 2013).

Tests used:
[1] = target: Serine/threonine-protein kinase MRCK alpha (Homo sapiens, UniProt Q5VT25); experiment: Inhibition of MRCKalpha (unknown origin) using LCD-AKRRRRLSSLRA-NH2 as substrate after 75 mins by luminescence assay in presence of [33P]ATP
Cytochrome P450 2C9 = Cytochrome P450 2C9 (Homo sapiens, UniProt P11712); experiment: Inhibition of CYP2C9 (unknown origin)-mediated tolbutamide hydroxylation to hydroxy tolbutamide; format: ADME
MAP kinase p38 = MAP kinase p38 (Homo sapiens, UniProt O15264+Q15759+Q16539+P53778); experiment: Inhibition of p38 (unknown origin) using biotinylated Flag-ATF2 as substrate after 30 mins by HTRF assay; format: protein assay
[2] = target: Mitogen-activated protein kinase 10 (Homo sapiens, UniProt P53779); experiment: Inhibition of JNK3 alpha1 (unknown origin) using biotinylated Flag-ATF2 as substrate after 15 mins by HTRF assay
Sequence of Mitogen-activated protein kinase 10 (P53779 whole entry): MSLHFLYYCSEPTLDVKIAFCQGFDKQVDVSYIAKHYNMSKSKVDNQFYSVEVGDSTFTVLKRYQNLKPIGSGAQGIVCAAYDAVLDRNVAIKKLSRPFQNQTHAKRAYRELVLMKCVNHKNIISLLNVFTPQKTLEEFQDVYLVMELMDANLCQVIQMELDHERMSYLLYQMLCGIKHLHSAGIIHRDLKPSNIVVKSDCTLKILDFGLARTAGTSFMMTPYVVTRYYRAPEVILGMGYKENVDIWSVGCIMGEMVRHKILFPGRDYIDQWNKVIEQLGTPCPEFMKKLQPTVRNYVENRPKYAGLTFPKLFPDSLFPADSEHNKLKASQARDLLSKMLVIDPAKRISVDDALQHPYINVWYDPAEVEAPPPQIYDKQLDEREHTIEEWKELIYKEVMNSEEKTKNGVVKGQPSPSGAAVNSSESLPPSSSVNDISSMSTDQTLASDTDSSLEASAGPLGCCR

CYP1A2 = target: T1, CYP1A2 (Homo sapiens, UniProt P05177); experiment: Inhibition of CYP1A2 (unknown origin)-mediated phenaceten demethylation to acetaminophen at 10 uM relative to control; format: ADME; details: probe phenacetin (printed: phenaceten)
T1 sequence (P05177 whole entry): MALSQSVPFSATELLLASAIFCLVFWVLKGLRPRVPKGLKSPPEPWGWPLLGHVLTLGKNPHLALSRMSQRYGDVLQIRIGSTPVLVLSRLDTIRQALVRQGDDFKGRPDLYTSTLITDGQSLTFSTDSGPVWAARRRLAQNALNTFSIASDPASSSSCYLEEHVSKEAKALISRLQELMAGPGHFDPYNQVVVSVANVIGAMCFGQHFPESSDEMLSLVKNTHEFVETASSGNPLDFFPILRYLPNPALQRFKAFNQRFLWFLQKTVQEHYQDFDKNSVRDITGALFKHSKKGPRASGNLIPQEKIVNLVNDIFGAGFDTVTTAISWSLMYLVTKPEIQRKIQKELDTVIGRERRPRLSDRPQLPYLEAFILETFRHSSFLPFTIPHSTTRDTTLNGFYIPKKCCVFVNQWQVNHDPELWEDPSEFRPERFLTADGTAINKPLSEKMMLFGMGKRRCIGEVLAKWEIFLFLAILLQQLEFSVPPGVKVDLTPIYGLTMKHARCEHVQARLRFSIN

[3] = Clearance in Sprague-Dawley rat at 1 mg/kg, iv by LC-MS/MS analysis; format: ADME, organism-based; set-up: dose 1 mg/kg, route intravenous; details: in vivo
[4] = Half life in human liver microsomes; format: ADME, Microsome
[5] = AUC in Sprague-Dawley rat at 1 mg/kg, iv by LC-MS/MS analysis; format: ADME, organism-based, Plasma; set-up: dose 1 mg/kg, route intravenous; details: Sprague-Dawley, plasma
Cytochrome P450 3A4 = Cytochrome P450 3A4 (Homo sapiens, UniProt P08684); experiment: Inhibition of CYP3A4 (unknown origin)-mediated midazolam hydroxylation to 1'-Hydroxymidazolam; format: ADME
[6] = target: Rho-associated protein kinase 2 (Homo sapiens, UniProt O75116); experiment: Inhibition of ROCK2 (unknown origin) after 4 hrs by HTRF assay
Sequence of Rho-associated protein kinase 2 (O75116 whole entry): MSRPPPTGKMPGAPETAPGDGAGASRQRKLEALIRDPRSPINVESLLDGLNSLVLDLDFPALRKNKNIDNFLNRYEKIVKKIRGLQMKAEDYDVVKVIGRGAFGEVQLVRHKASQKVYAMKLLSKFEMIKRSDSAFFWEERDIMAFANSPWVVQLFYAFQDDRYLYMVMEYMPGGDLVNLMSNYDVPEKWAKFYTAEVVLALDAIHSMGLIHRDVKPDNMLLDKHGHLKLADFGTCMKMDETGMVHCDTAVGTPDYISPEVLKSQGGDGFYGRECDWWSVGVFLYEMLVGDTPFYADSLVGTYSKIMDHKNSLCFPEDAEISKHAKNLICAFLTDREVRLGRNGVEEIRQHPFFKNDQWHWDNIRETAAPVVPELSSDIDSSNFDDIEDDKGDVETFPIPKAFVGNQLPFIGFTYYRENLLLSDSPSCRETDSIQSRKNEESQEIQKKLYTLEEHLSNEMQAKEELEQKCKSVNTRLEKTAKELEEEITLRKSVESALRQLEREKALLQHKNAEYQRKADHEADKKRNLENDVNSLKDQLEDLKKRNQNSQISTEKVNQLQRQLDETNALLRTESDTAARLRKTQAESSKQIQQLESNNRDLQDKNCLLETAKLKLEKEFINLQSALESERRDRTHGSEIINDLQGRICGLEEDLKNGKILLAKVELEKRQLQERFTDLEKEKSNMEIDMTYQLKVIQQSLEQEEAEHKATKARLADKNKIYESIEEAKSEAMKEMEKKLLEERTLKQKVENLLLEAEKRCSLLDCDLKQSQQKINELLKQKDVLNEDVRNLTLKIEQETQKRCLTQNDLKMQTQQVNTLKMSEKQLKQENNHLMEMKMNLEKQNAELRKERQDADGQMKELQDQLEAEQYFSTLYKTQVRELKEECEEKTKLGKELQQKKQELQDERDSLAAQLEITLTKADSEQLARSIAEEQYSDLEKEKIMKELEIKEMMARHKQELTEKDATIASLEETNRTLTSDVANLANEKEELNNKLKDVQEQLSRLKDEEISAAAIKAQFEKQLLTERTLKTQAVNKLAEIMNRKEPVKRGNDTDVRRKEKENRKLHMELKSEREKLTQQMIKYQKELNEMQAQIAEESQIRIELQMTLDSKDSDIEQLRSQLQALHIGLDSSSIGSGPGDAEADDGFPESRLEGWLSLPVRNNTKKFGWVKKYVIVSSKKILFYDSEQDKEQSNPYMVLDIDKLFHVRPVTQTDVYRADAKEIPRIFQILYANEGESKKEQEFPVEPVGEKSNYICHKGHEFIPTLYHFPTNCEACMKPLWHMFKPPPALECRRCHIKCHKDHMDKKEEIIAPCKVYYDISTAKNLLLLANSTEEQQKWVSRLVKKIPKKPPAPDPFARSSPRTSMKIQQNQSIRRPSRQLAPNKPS

[7] = Oral bioavailability in Sprague-Dawley rat at 2 mg/kg by LC-MS/MS analysis; format: ADME, organism-based; details: in vivo
[8] = Inhibition of ROCK-mediated myosin light chain bisphosphorylation in rat A7R5 cells after 1 hr by fluorescence assay in presence of L-alpha-lysophosphatidic acid; format: cell-based
Outline: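 A7r5 cells in 20% FBS DMEM, plated 5000/well overnight, serum-starved 4 h in 0.05% FBS DMEM; compound 13333 nM to 18 nM final for 1 h, then 10 μM LPA 10 min; fixed, permeabilized, anti-ppMLC plus IR800 secondary; infrared scan, ppMLC signal normalized to TO-PRO-3 nuclear signal. IC50 as mean of two or more experiments.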

CYP2D6 = CYP2D6 (Homo sapiens, UniProt P10635); experiment: Inhibition of CYP2D6 (unknown origin)-mediated bufuralol hydroxylation to 4'-Hydroxybufuralol at 10 uM relative to control; format: ADME; details: probe bufuralol
[9] = target: Rho-associated protein kinase 1 (Homo sapiens, UniProt Q13464); experiment: Inhibition of ROCK1 (unknown origin) after 4 hrs by HTRF assay
Sequence of Rho-associated protein kinase 1 (Q13464 whole entry): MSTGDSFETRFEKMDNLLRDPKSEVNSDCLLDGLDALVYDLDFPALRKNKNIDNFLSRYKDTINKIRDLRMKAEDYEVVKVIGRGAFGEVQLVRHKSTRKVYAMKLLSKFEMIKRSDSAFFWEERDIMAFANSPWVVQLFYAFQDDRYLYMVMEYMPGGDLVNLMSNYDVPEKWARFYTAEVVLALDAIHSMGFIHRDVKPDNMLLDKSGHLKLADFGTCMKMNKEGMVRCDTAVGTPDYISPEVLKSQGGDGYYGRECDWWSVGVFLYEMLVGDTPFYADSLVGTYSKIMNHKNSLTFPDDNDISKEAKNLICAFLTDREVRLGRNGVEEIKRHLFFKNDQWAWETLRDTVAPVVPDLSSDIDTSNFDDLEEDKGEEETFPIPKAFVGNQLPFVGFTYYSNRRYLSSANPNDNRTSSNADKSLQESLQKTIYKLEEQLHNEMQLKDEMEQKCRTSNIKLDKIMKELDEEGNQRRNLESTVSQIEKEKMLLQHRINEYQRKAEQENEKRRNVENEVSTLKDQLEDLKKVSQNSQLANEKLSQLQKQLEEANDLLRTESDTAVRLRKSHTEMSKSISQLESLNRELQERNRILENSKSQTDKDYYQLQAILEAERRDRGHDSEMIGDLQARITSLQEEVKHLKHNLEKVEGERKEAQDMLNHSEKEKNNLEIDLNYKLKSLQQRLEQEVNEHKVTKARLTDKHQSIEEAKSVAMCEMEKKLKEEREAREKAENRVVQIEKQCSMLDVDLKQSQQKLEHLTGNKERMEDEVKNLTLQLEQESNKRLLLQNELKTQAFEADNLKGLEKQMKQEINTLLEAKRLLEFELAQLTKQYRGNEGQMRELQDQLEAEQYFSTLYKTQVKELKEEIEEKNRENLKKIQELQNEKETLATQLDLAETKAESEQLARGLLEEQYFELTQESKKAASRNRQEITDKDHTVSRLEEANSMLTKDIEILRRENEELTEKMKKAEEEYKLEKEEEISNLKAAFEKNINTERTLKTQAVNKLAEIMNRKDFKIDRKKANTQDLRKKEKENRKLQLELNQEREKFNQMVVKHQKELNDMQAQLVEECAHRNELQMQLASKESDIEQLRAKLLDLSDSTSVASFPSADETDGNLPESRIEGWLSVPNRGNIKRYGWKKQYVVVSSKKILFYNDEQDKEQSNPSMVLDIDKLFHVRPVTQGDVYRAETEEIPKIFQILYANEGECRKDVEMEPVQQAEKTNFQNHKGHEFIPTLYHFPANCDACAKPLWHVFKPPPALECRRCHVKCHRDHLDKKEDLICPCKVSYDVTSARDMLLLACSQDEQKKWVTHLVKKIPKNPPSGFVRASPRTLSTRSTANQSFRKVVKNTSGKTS

[10] = Half life in Sprague-Dawley rat at 1 mg/kg, iv by LC-MS/MS analysis; format: ADME, organism-based; set-up: dose 1 mg/kg, route intravenous; details: in vivo
[11] = Inhibition of PKA (unknown origin) after 70 mins by luminescence assay; set-up: species or system Homo sapiens
Cytochrome P450 1A2 = target: T2, Cytochrome P450 1A2 (Homo sapiens, UniProt P05177); experiment: Inhibition of CYP1A2 (unknown origin)-mediated phenaceten demethylation to acetaminophen; format: ADME
T2 sequence (P05177 whole entry): T1 sequence (P05177 whole entry)

[12] = Cmax in Sprague-Dawley rat at 1 mg/kg, iv by LC-MS/MS analysis; format: ADME, organism-based; set-up: dose 1 mg/kg, route intravenous; details: in vivo
CYP3A4 = CYP3A4 (Homo sapiens, UniProt P08684); experiment: Inhibition of CYP3A4 (unknown origin)-mediated midazolam hydroxylation to 1'-Hydroxymidazolam at 10 uM relative to control; format: ADME; details: probe midazolam
[13] = Aqueous solubility in potassium phosphate buffer at pH 5.5 after 24 hrs by HPLC analysis; format: physicochemical; details: pH 5.5, 24 h
[14] = Volume of distribution in Sprague-Dawley rat at 1 mg/kg, iv by LC-MS/MS analysis; format: ADME, organism-based; set-up: dose 1 mg/kg, route intravenous; details: in vivo
Cytochrome P450 2D6 = Cytochrome P450 2D6 (Homo sapiens, UniProt P10635); experiment: Inhibition of CYP2D6 (unknown origin)-mediated bufuralol hydroxylation to 4'-Hydroxybufuralol; format: ADME
CYP2C9 = CYP2C9 (Homo sapiens, UniProt P11712); experiment: Inhibition of CYP2C9 (unknown origin)-mediated tolbutamide hydroxylation to hydroxy tolbutamide at 10 uM relative to control; format: ADME; details: probe tolbutamide

Sequence of Serine/threonine-protein kinase MRCK alpha (Q5VT25 whole entry): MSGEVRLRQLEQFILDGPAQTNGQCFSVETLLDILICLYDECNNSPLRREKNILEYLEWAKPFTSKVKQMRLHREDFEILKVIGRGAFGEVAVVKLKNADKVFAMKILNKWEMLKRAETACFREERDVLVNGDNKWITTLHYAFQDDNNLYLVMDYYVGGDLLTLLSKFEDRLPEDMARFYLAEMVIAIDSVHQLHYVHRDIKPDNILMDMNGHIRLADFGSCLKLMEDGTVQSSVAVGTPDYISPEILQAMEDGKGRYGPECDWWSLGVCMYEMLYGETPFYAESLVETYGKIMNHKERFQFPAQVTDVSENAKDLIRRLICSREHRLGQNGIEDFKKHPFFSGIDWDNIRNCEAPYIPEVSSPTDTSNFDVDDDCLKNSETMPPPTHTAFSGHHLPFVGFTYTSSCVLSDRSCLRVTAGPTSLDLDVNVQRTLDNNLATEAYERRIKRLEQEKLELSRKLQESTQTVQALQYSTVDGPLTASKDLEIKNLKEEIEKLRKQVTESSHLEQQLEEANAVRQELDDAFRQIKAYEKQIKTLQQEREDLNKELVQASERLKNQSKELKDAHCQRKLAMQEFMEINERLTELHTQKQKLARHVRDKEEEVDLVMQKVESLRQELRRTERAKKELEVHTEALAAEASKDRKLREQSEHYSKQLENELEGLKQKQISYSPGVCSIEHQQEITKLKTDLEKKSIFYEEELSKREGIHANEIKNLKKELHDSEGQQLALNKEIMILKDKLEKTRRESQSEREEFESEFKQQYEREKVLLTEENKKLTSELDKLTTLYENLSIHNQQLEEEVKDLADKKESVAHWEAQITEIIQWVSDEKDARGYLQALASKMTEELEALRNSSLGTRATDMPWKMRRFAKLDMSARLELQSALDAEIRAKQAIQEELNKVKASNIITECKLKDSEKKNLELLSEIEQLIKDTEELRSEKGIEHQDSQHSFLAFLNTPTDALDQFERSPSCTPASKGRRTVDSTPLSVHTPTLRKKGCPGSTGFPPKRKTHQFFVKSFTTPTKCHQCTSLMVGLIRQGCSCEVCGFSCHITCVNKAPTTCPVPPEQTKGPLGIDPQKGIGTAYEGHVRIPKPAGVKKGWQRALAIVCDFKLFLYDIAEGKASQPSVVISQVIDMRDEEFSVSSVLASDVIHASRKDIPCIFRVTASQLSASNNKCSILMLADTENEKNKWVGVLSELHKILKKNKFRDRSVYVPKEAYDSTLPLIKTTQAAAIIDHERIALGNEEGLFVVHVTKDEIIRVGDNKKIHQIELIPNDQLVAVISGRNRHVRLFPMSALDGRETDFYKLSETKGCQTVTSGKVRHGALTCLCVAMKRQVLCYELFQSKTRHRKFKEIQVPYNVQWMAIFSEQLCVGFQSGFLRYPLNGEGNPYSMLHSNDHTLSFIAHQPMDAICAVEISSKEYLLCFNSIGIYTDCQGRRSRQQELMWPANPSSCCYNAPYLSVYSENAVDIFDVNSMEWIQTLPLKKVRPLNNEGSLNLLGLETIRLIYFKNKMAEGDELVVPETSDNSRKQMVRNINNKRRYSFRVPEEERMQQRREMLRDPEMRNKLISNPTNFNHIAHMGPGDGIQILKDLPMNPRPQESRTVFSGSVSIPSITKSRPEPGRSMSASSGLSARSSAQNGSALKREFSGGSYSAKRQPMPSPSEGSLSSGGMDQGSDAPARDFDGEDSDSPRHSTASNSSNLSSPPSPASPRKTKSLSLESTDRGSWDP

SMILES	IC50 [1] [nM]	IC50 (Cytochrome P450 2C9) [nM]	IC50 (MAP kinase p38) [nM]	IC50 [2] [nM]	inhibition at 10 µM (CYP1A2) [%]	clearance [3] [mL/min/kg]	half-life [4] [h]	AUC [5] [µM·h]	IC50 [6] [nM]	bioavailability [7] [%]	IC50 [8] [nM]	inhibition at 10 µM (CYP2D6) [%]	IC50 [9] [nM]	half-life [10] [h]	IC50 [11] [nM]	Cmax [12] [nM]	inhibition at 10 µM (CYP3A4) [%]	solubility [13]	Vd [14] [L/kg]	inhibition at 10 µM (CYP2C9) [%]	other results
COc1cccc(CN(CCN(C)C)C(=O)Nc2ccc(-c3cn[nH]c3)cc2)c1	8700	30000	> 20000	> 20000	-29	176	0.567	0.2	1	10	4	85	6	1	456	330	34	soluble	14	35	IC50 (Cytochrome P450 3A4): 80000 nM; IC50 (Cytochrome P450 1A2): > 100000 nM; IC50 (Cytochrome P450 2D6): 3000 nM
COc1cccc(CN(CCO)C(=O)Nc2ccc(-c3cn[nH]c3)cc2)c1	4310	2000	> 20000	> 20000	-23	11.2	0.4	4.2	1	51	19	38	6	1.6	2990	3800	37	–	1	95	IC50 (Cytochrome P450 3A4): 35000 nM; IC50 (Cytochrome P450 1A2): > 100000 nM; IC50 (Cytochrome P450 2D6): 40000 nM
COc1cccc(CN(CCN2CCOCC2)C(=O)Nc2ccc(-c3cn[nH]c3)cc2)c1	–	–	> 20000	> 20000	-37	63	0.05	0.6	13	4	138	82	58	2.2	3820	1200	51	soluble	3.5	68	–
COc1cccc(CN(CCN2CCCC2)C(=O)Nc2ccc(-c3cn[nH]c3)cc2)c1	–	–	> 20000	> 20000	0	71	0.417	0.6	3	0	6	88	13	1	541	480	34	soluble	4.4	24	–
O=C(Nc1ccc(-c2cn[nH]c2)cc1)NC(CCO)c1cccc(F)c1 (stereo not given)	6400	–	> 20000	> 20000	-2	4.9	> 2	9.5	2	28	32	41	10	2.1	580	9200	23	–	0.7	71	–
COc1cccc(CN(CCN2CCCCC2)C(=O)Nc2ccc(-c3cn[nH]c3)cc2)c1	–	–	> 20000	> 20000	18	86	0.183	0.4	5	0	17	87	14	1	338	530	61	soluble	4.3	56	–
COc1cccc(CN(C)C(=O)Nc2ccc(-c3cn[nH]c3)cc2)c1	1850	600	> 20000	> 20000	9	9.4	0.383	5.9	1	48	–	45	4	1	1810	2600	27	–	1.1	96	IC50 (Cytochrome P450 3A4): > 100000 nM; IC50 (Cytochrome P450 1A2): > 100000 nM; IC50 (Cytochrome P450 2D6): > 100000 nM
CCN(Cc1cccc(OC)c1)C(=O)Nc1ccc(-c2cn[nH]c2)cc1O[C@H]1CCN(C)C1	1550	–	> 20000	> 20000	9	30	–	1.3	1	11	–	83	4	1	6700	1100	53	soluble	2.6	65	–
